The source made the active and inactive calls. The rule behind the calls is not given here.
Key:
[1] = AUC in C57BL/6 mouse at 5 mg/kg, po measured up to 120 mins by LC-MS/MS analysis; assay type: ADME, organism-based; design: route oral, dose 5 mg/kg, time <=120; details: in vivo
[2] = biological target: T1, G-protein coupled bile acid receptor 1 (Homo sapiens, UniProt Q8TDU6); test: Agonist activity at recombinant human TGR5 expressed in CHO cells assessed as increase in cAMP accumulation after 30 mins by TR-FRET assay; assay type: functional, cell-based
T1 sequence (Q8TDU6 whole entry): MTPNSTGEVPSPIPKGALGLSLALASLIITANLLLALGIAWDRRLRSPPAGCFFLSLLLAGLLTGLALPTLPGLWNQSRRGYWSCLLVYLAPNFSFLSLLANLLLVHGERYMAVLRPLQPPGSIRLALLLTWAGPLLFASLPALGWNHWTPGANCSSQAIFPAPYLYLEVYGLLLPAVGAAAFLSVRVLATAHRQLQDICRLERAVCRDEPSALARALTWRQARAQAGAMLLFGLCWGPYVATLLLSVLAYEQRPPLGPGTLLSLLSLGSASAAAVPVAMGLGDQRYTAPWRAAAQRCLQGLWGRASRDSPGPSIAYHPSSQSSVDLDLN

Clostridioides difficile [3] = test: Inhibition of TCA-induced Clostridioides difficile RPRE2 spore germination at 200 uM measured once every minute for 20 mins by microplate reader analysis; assay type: functional
How it was run: (§1)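 Germination of C. difficile spores was induced with 2000 μM taurocholate (TCA), and test compound was added to inhibit it.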

[4] = Drug recovery in C57BL/6 mouse feces at 5 mg/kg, po measured after 24 hrs by LC-MS/MS analysis; assay type: ADME, organism-based; details: read-out: Drug recovery
[5] = biological target: T2, Vitamin D3 receptor (Homo sapiens) (UniProt P11473); test: Agonist activity at VDR (unknown origin)
T2 sequence (whole entry): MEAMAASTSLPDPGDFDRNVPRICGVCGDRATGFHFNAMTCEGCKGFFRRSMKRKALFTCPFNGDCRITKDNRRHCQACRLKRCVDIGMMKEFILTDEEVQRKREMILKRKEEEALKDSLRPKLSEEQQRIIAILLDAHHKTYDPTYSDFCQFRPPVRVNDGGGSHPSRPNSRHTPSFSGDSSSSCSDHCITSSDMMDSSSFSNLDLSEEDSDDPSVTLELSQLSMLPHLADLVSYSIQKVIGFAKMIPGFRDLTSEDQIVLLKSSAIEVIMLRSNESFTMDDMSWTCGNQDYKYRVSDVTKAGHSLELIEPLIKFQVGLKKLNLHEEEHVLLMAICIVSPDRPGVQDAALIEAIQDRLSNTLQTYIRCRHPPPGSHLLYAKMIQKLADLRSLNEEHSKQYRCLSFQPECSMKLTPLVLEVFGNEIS

[6] = Apparent permeability of the compound across apical to basolateral side in human Caco-2 cells; assay type: ADME, cell-based
[7] = Apparent permeability of the compound across basolateral to apical side in human Caco-2 cells; assay type: ADME, cell-based
HEK293 = test: Cytotoxicity against human HEK293 cells at 10 uM; assay type: cell-based; details: hek293, 10 µM
[8] = biological target: T3, Bile acid receptor (Homo sapiens) (UniProt Q96RI1); test: Agonist activity at FXR (unknown origin)
T3 sequence (whole entry): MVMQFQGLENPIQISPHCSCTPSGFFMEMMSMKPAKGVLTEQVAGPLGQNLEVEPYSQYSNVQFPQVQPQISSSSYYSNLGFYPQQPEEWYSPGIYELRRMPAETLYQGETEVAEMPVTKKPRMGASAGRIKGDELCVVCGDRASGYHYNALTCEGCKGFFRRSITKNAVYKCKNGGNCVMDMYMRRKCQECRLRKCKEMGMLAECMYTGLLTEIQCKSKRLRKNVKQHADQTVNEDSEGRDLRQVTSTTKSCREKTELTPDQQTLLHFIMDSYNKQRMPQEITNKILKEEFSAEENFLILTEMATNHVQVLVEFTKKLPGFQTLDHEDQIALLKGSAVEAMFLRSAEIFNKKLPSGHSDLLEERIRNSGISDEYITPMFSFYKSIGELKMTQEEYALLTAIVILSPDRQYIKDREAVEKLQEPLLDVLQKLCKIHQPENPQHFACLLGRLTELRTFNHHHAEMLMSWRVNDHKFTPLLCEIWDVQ

Clostridioides difficile [9] = test: Inhibition of TCA-induced Clostridioides difficile RPRE2 spore germination at 50 uM measured once every minute for 20 mins by microplate reader analysis; assay type: functional; how it was run: as §1

With `CO[C@@H]1C[C@@H]2C[C@H](O)CC[C@]2(C)[C@H]2CC[C@]3(C)[C@@H]([C@H](C)CCC(=O)N(C)C[C@H](O)[C@@H](O)[C@H](O)[C@H](O)CO)CC[C@H]3[C@H]12` the AUC at 2 h [1] was 1250 ng·h/mL, the EC50 [2] was 62.3 nM and the inhibition (Clostridioides difficile [3]) was “inactive”. The dose excreted at 24 h [4] was 39.7%.
Compound `CO[C@@H]1C[C@@H]2C[C@H](O)CC[C@]2(C)[C@H]2CC[C@]3(C)[C@@H]([C@H](C)CCC(=O)N(CCCNC(=O)[C@H](O)[C@@H](O)[C@H](O)[C@H](O)CO)CCCNC(=O)[C@H](O)[C@@H](O)[C@H](O)[C@H](O)CO)CC[C@H]3[C@H]12` has an EC50 [2] of 567 nM.
With `CO[C@@H]1C[C@@H]2C[C@H](O)CC[C@]2(C)[C@H]2CC[C@]3(C)[C@@H]([C@H](C)CCc4nnc(C)o4)CC[C@H]3[C@H]12` the Activity [5] was “inactive”, the AUC at 2 h [1] was 25700 ng·h/mL and the Papp A→B [6] was 0.27 ×10⁻⁶ cm/s. For the same compound, the Papp B→A [7] was 0.12 ×10⁻⁶ cm/s, the Activity (HEK293) was “Non-Toxic” and the dose excreted at 24 h [4] was 7.1%. The Activity [8] was “inactive”.
Work on `Cc1nnc(CC[C@@H](C)[C@H]2CC[C@H]3[C@@H]4[C@H](O)C[C@@H]5C[C@H](O)CC[C@]5(C)[C@H]4CC[C@]23C)o1` yielded an AUC at 2 h [1] of 45800 ng·h/mL, a Papp A→B [6] of 2.6 ×10⁻⁶ cm/s and a Papp B→A [7] of 1.5 ×10⁻⁶ cm/s. For the same compound, the dose excreted at 24 h [4] was 0.5%.
Work on `CO[C@@H]1C[C@@H]2C[C@H](O)CC[C@]2(C)[C@H]2CC[C@]3(C)[C@@H]([C@H](C)CCC(=O)O)CC[C@H]3[C@H]12` yielded an EC50 [2] of 76.8 nM.
With `CO[C@@H]1CC[C@@]2(C)[C@@H](C1)C[C@@H](O)[C@@H]1[C@@H]2CC[C@]2(C)[C@@H]([C@H](C)CCc3nnn[n-]3)CC[C@@H]12.[Na+]` the AUC at 2 h [1] was 37700 ng·h/mL and the dose excreted at 24 h [4] was 7.7%.
For `CO[C@@H]1CC[C@@]2(C)[C@@H](C1)C[C@@H](O)[C@@H]1[C@@H]2CC[C@]2(C)[C@@H]([C@H](C)CCc3nn[nH]n3)CC[C@@H]12`, the inhibition (Clostridioides difficile [9]) was “Active”.
For `CO[C@@H]1CC[C@@]2(C)[C@@H](C1)C[C@@H](OS(=O)(=O)[O-])[C@@H]1[C@@H]2CC[C@]2(C)[C@@H]([C@H](C)CCc3nnn[n-]3)CC[C@@H]12.[Na+].[Na+]`, the AUC at 2 h [1] was 4840 ng·h/mL, the inhibition (Clostridioides difficile [9]) was “Active” and the dose excreted at 24 h [4] was 89.1%.
With `CO[C@@H]1CC[C@@]2(C)[C@@H](C1)C[C@H](OS(=O)(=O)[O-])[C@@H]1[C@@H]2CC[C@]2(C)[C@@H]([C@H](C)CCC(=O)N3CCCC3)CC[C@@H]12.[Na+]` the AUC at 2 h [1] was 14300 ng·h/mL, the inhibition (Clostridioides difficile [9]) was “Active” and the dose excreted at 24 h [4] was 29.1%.
For `CO[C@@H]1C[C@@H]2C[C@H](O)CC[C@]2(C)[C@H]2CC[C@]3(C)[C@@H]([C@H](C)CCC(=O)NC[C@H](O)[C@@H](O)[C@H](O)[C@H](O)CO)CC[C@H]3[C@H]12`, the AUC at 2 h [1] was 1520 ng·h/mL, the EC50 [2] was 33.3 nM and the inhibition (Clostridioides difficile [3]) was “inactive”. For the same compound, the dose excreted at 24 h [4] was 11.7%.
In the case of `CO[C@@H]1CC[C@@]2(C)[C@@H](C1)C[C@H](O)[C@@H]1[C@@H]2CC[C@]2(C)[C@@H]([C@H](C)CCC(=O)N3CCCC3)CC[C@@H]12`, the AUC at 2 h [1] is reported as 29600 ng·h/mL and the dose excreted at 24 h [4] is reported as 3%.
